Data published in ChEMBL document CHEMBL2384906, “Biological activity, design, synthesis and structure activity relationship of some novel derivatives of curcumin containing sulfonamides” (Eur J Med Chem, 2013).
Values after ≈ are worked out from the molar mass of the structure shown. Active and inactive are the calls of the source. The rule behind the calls is not given here.

Key:
Staphylococcus aureus [1] = test: Antimicrobial activity against Staphylococcus aureus ATCC 11632 after 24 hrs by broth micro serial dilution method; type: functional; conditions: ATCC 11632, 24 h
In short: (§1)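 This was broth microdilution in autoclaved Mueller-Hinton broth. 150 µL of compound per well was serially diluted […], and 50 µL of test organism was added. Plates were incubated 24 h at 37 °C and optical density was read.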

Curvularia lunata [2] = test: Antifungal activity against Curvularia lunata MTCC 581 assessed as zone of inhibition at 40 uM after 48 hrs by disc diffusion method; type: functional; conditions: MTCC 581, 48 h, read-out: IZ
In short: (§2)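 Spores from 4-day potato dextrose agar cultures, suspended in sterile water at 1.5 × 10⁵ CFU/mL. 0.2 mL was spread on potato dextrose agar. 5 mm filter-paper discs soaked with test compound were laid on the lawn. Incubation was 48 h at 28 °C, then the inhibition zone was measured in mm. Fluconazole was the positive control and acetone the negative control.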

Bacillus cereus [3] = test: Antimicrobial activity against Bacillus cereus MTCC 7350 assessed as diameter of inhibition zone at 80 uM after 24 hrs by Kirby -Baur disc diffusion method; type: functional; conditions: MTCC 7350, 24 h, read-out: DIZ
In short: (§3)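 Kirby-Bauer disc diffusion was used. Acetone stocks (160 µM) were serially doubled down to 80, 40 and 20 µM. 4 µL of each went onto 5 mm sterile paper discs, which were dried 30 min at 50 °C. Inoculum was 1.5 × 10⁸ CFU/mL diluted to 3 × 10² CFU/mL, and 50 µL was spread on Mueller-Hinton agar. After 24 h at 37 °C the inhibition-zone diameter was measured. Ciprofloxacin served as positive control.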

Curvularia lunata [4] = test: Antifungal activity against Curvularia lunata MTCC 581 after 48 hrs; type: functional; conditions: MTCC 581, 48 h
Curvularia lunata [5] = test: Antifungal activity against Curvularia lunata MTCC 581 assessed as zone of inhibition at 80 uM after 48 hrs by disc diffusion method; type: functional; conditions: MTCC 581, 48 h, read-out: IZ; in short: as §2
Aspergillus niger [6] = test: Antifungal activity against Aspergillus niger MTCC 1108 assessed as zone of inhibition at 40 uM after 48 hrs by disc diffusion method; type: functional; in short: as §2
Aspergillus niger [7] = test: Antifungal activity against Aspergillus niger MTCC 1108 after 48 hrs; type: functional; conditions: MTCC 1108, 48 h
Staphylococcus aureus [8] = test: Antimicrobial activity against Staphylococcus aureus ATCC 11632 assessed as diameter of inhibition zone at 40 uM after 24 hrs by Kirby -Baur disc diffusion method; type: functional; in short: as §3
Bacillus cereus [9] = test: Antimicrobial activity against Bacillus cereus MTCC 7350 after 24 hrs by broth micro serial dilution method; type: functional; conditions: MTCC 7350, 24 h; in short: as §1
Staphylococcus aureus [10] = test: Antimicrobial activity against Staphylococcus aureus ATCC 11632 assessed as diameter of inhibition zone at 80 uM after 24 hrs by Kirby -Baur disc diffusion method; type: functional; conditions: ATCC 11632, 24 h, read-out: DIZ; in short: as §3
Aspergillus flavus [11] = test: Antifungal activity against Aspergillus flavus MTCC 1021 after 48 hrs; type: functional; conditions: MTCC 1021, 48 h
Trichoderma viride [12] = test: Antifungal activity against Trichoderma viride MTCC 1107 after 48 hrs; type: functional; conditions: MTCC 1107, 48 h
Bacillus cereus [13] = test: Antimicrobial activity against Bacillus cereus MTCC 7350 assessed as diameter of inhibition zone at 20 uM after 24 hrs by Kirby -Baur disc diffusion method; type: functional; in short: as §3
Salmonella typhi [14] = test: Antimicrobial activity against Salmonella typhi ATCC 23564 assessed as diameter of inhibition zone at 40 uM after 24 hrs by Kirby -Baur disc diffusion method; type: functional; conditions: Salmonella enterica subsp. enterica serovar Typhi
Salmonella typhi [15] = test: Antimicrobial activity against Salmonella typhi ATCC 23564 assessed as diameter of inhibition zone at 20 uM after 24 hrs by Kirby -Baur disc diffusion method; type: functional; conditions: Salmonella enterica subsp. enterica serovar Typhi
Pseudomonas aeruginosa [16] = test: Antimicrobial activity against Pseudomonas aeruginosa ATCC 15499 assessed as diameter of inhibition zone at 80 uM after 24 hrs by Kirby -Baur disc diffusion method; type: functional; conditions: ATCC 15499, 24 h, read-out: DIZ; in short: as §3
Staphylococcus aureus [17] = test: Antimicrobial activity against Staphylococcus aureus ATCC 11632 assessed as diameter of inhibition zone at 20 uM after 24 hrs by Kirby -Baur disc diffusion method; type: functional; in short: as §3
Aspergillus flavus [18] = test: Antifungal activity against Aspergillus flavus MTCC 1021 assessed as zone of inhibition at 40 uM after 48 hrs by disc diffusion method; type: functional; conditions: MTCC 1021, 48 h, read-out: IZ; in short: as §2
Bacillus cereus [19] = test: Antimicrobial activity against Bacillus cereus MTCC 7350 assessed as diameter of inhibition zone at 40 uM after 24 hrs by Kirby -Baur disc diffusion method; type: functional; in short: as §3
Trichoderma viride [20] = test: Antifungal activity against Trichoderma viride MTCC 1107 assessed as zone of inhibition at 20 uM after 48 hrs by disc diffusion method; type: functional; conditions: MTCC 1107, 48 h, read-out: IZ; in short: as §2
Salmonella typhi [21] = test: Antimicrobial activity against Salmonella typhi ATCC 23564 assessed as diameter of inhibition zone at 80 uM after 24 hrs by Kirby -Baur disc diffusion method; type: functional, Salmonella enterica subsp. enterica serovar Typhi; conditions: Salmonella enterica, ATCC 23564, 24 h; read-out: DIZ
Trichoderma viride [22] = test: Antifungal activity against Trichoderma viride MTCC 1107 assessed as zone of inhibition at 40 uM after 48 hrs by disc diffusion method; type: functional; conditions: MTCC 1107, 48 h, read-out: IZ; in short: as §2
Aspergillus niger [23] = test: Antifungal activity against Aspergillus niger MTCC 1108 assessed as zone of inhibition at 80 uM after 48 hrs by disc diffusion method; type: functional; conditions: MTCC 1108, 48 h, read-out: IZ; in short: as §2
Curvularia lunata [24] = test: Antifungal activity against Curvularia lunata MTCC 581 assessed as zone of inhibition at 20 uM after 48 hrs by disc diffusion method; type: functional; conditions: MTCC 581, 48 h, read-out: IZ; in short: as §2
Aspergillus flavus [25] = test: Antifungal activity against Aspergillus flavus MTCC 1021 assessed as zone of inhibition at 80 uM after 48 hrs by disc diffusion method; type: functional; conditions: MTCC 1021, 48 h, read-out: IZ; in short: as §2
HeLa = test: Cytotoxicity against human HeLa cells after 24 hrs by MTT assay; type: functional, cell-based
In short: (§4)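 The MTT assay seeded 5 × 10⁴ cells per well and grew them 24 h in RPMI 1640 with compound at 2.5–200 µM. Medium without cells was the blank and adriamycin the positive control. MTT was added for 4 h at 37 °C, formazan was solubilised, and absorbance was read at 570 nm. IC50 is the concentration that cuts viability 50% against untreated cells.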

Pseudomonas aeruginosa [26] = test: Antimicrobial activity against Pseudomonas aeruginosa ATCC 15499 after 24 hrs by broth micro serial dilution method; type: functional; conditions: ATCC 15499, 24 h; in short: as §1
Trichoderma viride [27] = test: Antifungal activity against Trichoderma viride MTCC 1107 assessed as zone of inhibition at 80 uM after 48 hrs by disc diffusion method; type: functional; conditions: MTCC 1107, 48 h, read-out: IZ; in short: as §2
Aspergillus flavus [28] = test: Antifungal activity against Aspergillus flavus MTCC 1021 assessed as zone of inhibition at 20 uM after 48 hrs by disc diffusion method; type: functional; in short: as §2
Escherichia coli [29] = test: Antimicrobial activity against Escherichia coli ATCC 35218 assessed as diameter of inhibition zone at 80 uM after 24 hrs by Kirby -Baur disc diffusion method; type: functional; conditions: ATCC 35218, 24 h, read-out: DIZ; in short: as §3
Escherichia coli [30] = test: Antimicrobial activity against Escherichia coli ATCC 35218 assessed as diameter of inhibition zone at 20 uM after 24 hrs by Kirby -Baur disc diffusion method; type: functional; in short: as §3
QG-56 = test: Cytotoxicity against human QG56 cells after 24 hrs by MTT assay; type: functional, cell-based; in short: as §4
HepG2 = test: Cytotoxicity against human HepG2 cells after 24 hrs by MTT assay; type: functional, cell-based; in short: as §4
Salmonella typhi [31] = test: Antimicrobial activity against Salmonella typhi ATCC 23564 after 24 hrs by broth micro serial dilution method; type: functional, Salmonella enterica subsp. enterica serovar Typhi; conditions: Salmonella enterica, ATCC 23564, 24 h
Pseudomonas aeruginosa [32] = test: Antimicrobial activity against Pseudomonas aeruginosa ATCC 15499 assessed as diameter of inhibition zone at 40 uM after 24 hrs by Kirby -Baur disc diffusion method; type: functional; conditions: ATCC 15499, 24 h, read-out: DIZ; in short: as §3
HCT-116 = test: Cytotoxicity against human HCT116 cells after 24 hrs by MTT assay; type: functional, cell-based; in short: as §4
Pseudomonas aeruginosa [33] = test: Antimicrobial activity against Pseudomonas aeruginosa ATCC 15499 assessed as diameter of inhibition zone at 20 uM after 24 hrs by Kirby -Baur disc diffusion method; type: functional; in short: as §3
Aspergillus niger [34] = test: Antifungal activity against Aspergillus niger MTCC 1108 assessed as zone of inhibition at 20 uM after 48 hrs by disc diffusion method; type: functional; in short: as §2
Escherichia coli [35] = test: Antimicrobial activity against Escherichia coli ATCC 35218 after 24 hrs by broth micro serial dilution method; type: functional; conditions: ATCC 35218, 24 h; in short: as §1
Mus musculus = test: Antiinflammatory activity in mouse assessed as inhibition of carrageenan-induced increase in paw volume at 200 mg/kg administered 1 hr prior to carrageenan challenge measured after 3 hrs relative to control; type: functional
In short: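 Mice were fasted 2 h and placed in groups of five. Controls received saline i.p. Phenylbutazone was given at 100 mg/kg i.p., curcumin at 200 mg/kg i.p., and derivatives at 200 mg/kg. After 1 h, 0.1 mL of 1% carrageenan in saline was injected subplantar into the right hind paw. Paw volume was followed by plethysmometer for 3 h, and % inhibition was calculated as (Vc − Vt)/Vc × 100.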

Escherichia coli [36] = test: Antimicrobial activity against Escherichia coli ATCC 35218 assessed as diameter of inhibition zone at 40 uM after 24 hrs by Kirby -Baur disc diffusion method; type: functional; in short: as §3

COc1cc(/C=C/C(=O)C(/N=N/c2ccc(S(=O)(=O)Nc3cc(C)on3)cc2)=C(O)/C=C/c2ccc(O)c(OC)c2)ccc1O
MIC (Staphylococcus aureus [1]): > 80 µM | zone of inhibition at 40 µM (Curvularia lunata [2]): 11 mm | zone of inhibition at 80 µM (Bacillus cereus [3]): 9 mm | MIC (Curvularia lunata [4]): 80 µM (≈ 50.6 µg/mL) | zone of inhibition at 80 µM (Curvularia lunata [5]): 13 mm | inhibition zone (IZ) (Aspergillus niger [6]): inactive | MIC (Aspergillus niger [7]): > 80 µM | diameter of the inhibition zone (DIZ) (Staphylococcus aureus [8]): inactive | MIC (Bacillus cereus [9]): > 80 µM | zone of inhibition at 80 µM (Staphylococcus aureus [10]): 9 mm | MIC (Aspergillus flavus [11]): 80 µM (≈ 50.6 µg/mL) | MIC (Trichoderma viride [12]): 80 µM (≈ 50.6 µg/mL) | diameter of the inhibition zone (DIZ) (Bacillus cereus [13]): inactive | diameter of the inhibition zone (DIZ) (Salmonella typhi [14]): inactive | diameter of the inhibition zone (DIZ) (Salmonella typhi [15]): inactive | zone of inhibition at 80 µM (Pseudomonas aeruginosa [16]): 9 mm | diameter of the inhibition zone (DIZ) (Staphylococcus aureus [17]): inactive | zone of inhibition at 40 µM (Aspergillus flavus [18]): 9 mm | diameter of the inhibition zone (DIZ) (Bacillus cereus [19]): inactive | zone of inhibition at 20 µM (Trichoderma viride [20]): 9 mm | zone of inhibition at 80 µM (Salmonella typhi [21]): 9 mm | zone of inhibition at 40 µM (Trichoderma viride [22]): 11 mm | zone of inhibition at 80 µM (Aspergillus niger [23]): 12 mm | zone of inhibition at 20 µM (Curvularia lunata [24]): 9 mm | zone of inhibition at 80 µM (Aspergillus flavus [25]): 10 mm | IC50 (HeLa): > 100 µM | MIC (Pseudomonas aeruginosa [26]): > 80 µM | zone of inhibition at 80 µM (Trichoderma viride [27]): 13 mm | inhibition zone (IZ) (Aspergillus flavus [28]): inactive | zone of inhibition at 80 µM (Escherichia coli [29]): 11 mm | diameter of the inhibition zone (DIZ) (Escherichia coli [30]): inactive | IC50 (QG-56): Not Active | IC50 (HepG2): Not Active | MIC (Salmonella typhi [31]): > 80 µM | zone of inhibition at 40 µM (Pseudomonas aeruginosa [32]): 9 mm | IC50 (HCT-116): Not Active | diameter of the inhibition zone (DIZ) (Pseudomonas aeruginosa [33]): inactive | inhibition zone (IZ) (Aspergillus niger [34]): inactive | MIC (Escherichia coli [35]): > 80 µM | inhibition in vivo at 200 mg/kg (Mus musculus): 14.5% | diameter of the inhibition zone (DIZ) (Escherichia coli [36]): inactive
